Our source for the MIC, Activity and Time values is ChEMBL document CHEMBL3124870, “Discovery and characterization of potent thiazoles versus methicillin- and vancomycin-resistant Staphylococcus aureus” (J Med Chem, 2014).

Data set [1] has as its system Staphylococcus aureus. Kind of data set: Antibacterial activity against methicillin-resistant Staphylococcus aureus USA500 assessed as inhibition of visible growth by broth microdilution method. The format is functional. Background: Dilution methods test growth across graded concentrations, often in twofold steps.
Data set [2] has as its system Staphylococcus aureus. Kind of data set: Antibacterial activity against methicillin-resistant Staphylococcus aureus NRS194 assessed as inhibition of visible growth by broth microdilution method. Format: functional.
Data set [3] deals with Staphylococcus aureus. Kind of data set: Antibacterial activity against methicillin-resistant Staphylococcus aureus NRS107 assessed as inhibition of visible growth by broth microdilution method. Format: functional.
Data set [4] concerns Staphylococcus aureus. Kind of data set: Antibacterial activity against methicillin-resistant Staphylococcus aureus NRS108 assessed as inhibition of visible growth by broth microdilution method. Format: functional.
Data set [5] deals with Staphylococcus aureus. Kind of data set: Antibacterial activity against methicillin-resistant Staphylococcus aureus USA300 assessed as inhibition of visible growth by broth microdilution method. Format: functional.
In data set [6] the test system is Staphylococcus aureus. Kind of data set: Antibacterial activity against methicillin-resistant Staphylococcus aureus USA200 assessed as inhibition of visible growth by broth microdilution method. The format is functional.
Data set [7] concerns Staphylococcus aureus. Kind of data set: Antibacterial activity against methicillin-resistant Staphylococcus aureus USA700 assessed as inhibition of visible growth by broth microdilution method. The format is functional.
For data set [8], the system named is Staphylococcus aureus. Kind of data set: Antibacterial activity against vancomycin-intermediate Staphylococcus aureus HIP07256 assessed as inhibition of visible growth by broth microdilution method. The format is functional.
The subject of data set [9] is Staphylococcus aureus. Kind of data set: Antibacterial activity against methicillin-resistant Staphylococcus aureus USA100 assessed as inhibition of visible growth by broth microdilution method. Format: functional.
The subject of data set [10] is Staphylococcus aureus. Kind of data set: Antibacterial activity against methicillin-resistant Staphylococcus aureus USA1100 assessed as inhibition of visible growth by broth microdilution method. Format: functional.
The subject of data set [11] is Staphylococcus aureus. Kind of data set: Antibacterial activity against methicillin-resistant Staphylococcus aureus ATCC 43300 assessed as inhibition of visible growth by broth microdilution method. Format: functional.
In data set [12] the test system is Staphylococcus aureus. Kind of data set: Antibacterial activity against vancomycin-resistant Staphylococcus aureus assessed as inhibition of visible growth by broth microdilution method. The format is functional.
Another data set concerns HeLa. Kind of data set: Cytotoxicity against human HeLa cells assessed as cell viability at 11 ug/ml by MTS assay. Format: cell-based. In general terms: Formazan colour is commonly taken as a measure of viable cells.
For data set [13], the system named is Staphylococcus aureus. Kind of data set: Antibacterial activity against methicillin-resistant Staphylococcus aureus USA800 assessed as inhibition of visible growth by broth microdilution method. Format: functional.
The subject of data set [14] is Staphylococcus aureus. Kind of data set: Antibacterial activity against methicillin-resistant Staphylococcus aureus NRS119 assessed as inhibition of visible growth by broth microdilution method. The format is functional.
Data set [15] has as its system Staphylococcus aureus. Kind of data set: Antibacterial activity against methicillin-resistant Staphylococcus aureus USA400 assessed as inhibition of visible growth by broth microdilution method. The format is functional.
The subject of data set [16] is Staphylococcus aureus. Kind of data set: Antibacterial activity against vancomycin-intermediate Staphylococcus aureus LIM 3 assessed as inhibition of visible growth by broth microdilution method. Format: functional.
The test system of data set [17] is Staphylococcus aureus. Kind of data set: Antibacterial activity against methicillin-resistant Staphylococcus aureus USA1000 assessed as inhibition of visible growth by broth microdilution method. The format is functional.
The subject of data set [18] is Staphylococcus aureus. Kind of data set: Antibacterial activity against vancomycin-intermediate Staphylococcus aureus ATCC 700699 assessed as inhibition of visible growth by broth microdilution method. The format is functional.
The test system of data set [19] is Staphylococcus aureus. Kind of data set: Bactericidal activity against methicillin-resistant Staphylococcus aureus USA300 assessed as time required to complete elimination of bacteria by 3-log10 by time-kill assay. Format: functional. The essentials: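 Viable counts (CFU) followed over a 12-hour window; endpoint is a 3-log10 fall in CFU.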

The structures appear in SMILES notation. In brackets after ≈: the same amount, converted by molar mass.

In the case of `C/C(=N\NC(=N)N)c1sc(-c2ccc(-c3ccccc3)cc2)nc1C`, the MIC stood at 1.6 µg/mL (≈ 4.58 µM) with Staphylococcus aureus [1]; 1.4 µg/mL (≈ 4.01 µM) in the data set on Staphylococcus aureus [2]; 1.2 µg/mL (≈ 3.43 µM) in the data set on Staphylococcus aureus [3]; 2 µg/mL (≈ 5.72 µM) with Staphylococcus aureus [4]; 1 µg/mL (≈ 2.86 µM) in the data set on Staphylococcus aureus [5]; 0.6 µg/mL (≈ 1.72 µM) in the data set on Staphylococcus aureus [6]. Also, the minimal inhibitory concentration (MIC) in the data set on Staphylococcus aureus [7] turned out to be 0.8 µg/mL (≈ 2.29 µM); with Staphylococcus aureus [8] it was 0.5 µg/mL (≈ 1.43 µM); in the data set with Staphylococcus aureus [9], 2 µg/mL (≈ 5.72 µM); in the data set with Staphylococcus aureus [10], 0.6 µg/mL (≈ 1.72 µM); in the data set on Staphylococcus aureus [11], 0.6 µg/mL (≈ 1.72 µM); with Staphylococcus aureus [12], 0.6 µg/mL (≈ 1.72 µM). Further, the minimal inhibitory concentration (MIC) with Staphylococcus aureus [13] turned out to be 1.2 µg/mL (≈ 3.43 µM); with Staphylococcus aureus [14], 0.6 µg/mL (≈ 1.72 µM); in the data set with Staphylococcus aureus [15], 0.8 µg/mL (≈ 2.29 µM); in the data set with Staphylococcus aureus [16] it was 0.6 µg/mL (≈ 1.72 µM); in the data set with Staphylococcus aureus [17] it was 0.8 µg/mL (≈ 2.29 µM); in the data set with Staphylococcus aureus [18], 0.6 µg/mL (≈ 1.72 µM). Also, the Activity result in the data set with HeLa was “Non-toxic”.
Consider `CCCc1ccc(-c2nc(C)c(/C(C)=N/NC(=N)N)s2)cc1`, for which the minimum inhibitory concentration (MIC) with Staphylococcus aureus [1] was 1.9 µg/mL (≈ 6.02 µM); in the data set on Staphylococcus aureus [2], 1.9 µg/mL (≈ 6.02 µM); in the data set with Staphylococcus aureus [3] it was 1.2 µg/mL (≈ 3.8 µM); with Staphylococcus aureus [4], 1.2 µg/mL (≈ 3.8 µM); in the data set with Staphylococcus aureus [5], 1.2 µg/mL (≈ 3.8 µM); in the data set on Staphylococcus aureus [6] it was 1.9 µg/mL (≈ 6.02 µM). Also, the MIC was found to be 1.2 µg/mL (≈ 3.8 µM) with Staphylococcus aureus [7]; 1.9 µg/mL (≈ 6.02 µM) with Staphylococcus aureus [8]; 1.6 µg/mL (≈ 5.07 µM) with Staphylococcus aureus [9]; 1.6 µg/mL (≈ 5.07 µM) in the data set on Staphylococcus aureus [10]; 1.2 µg/mL (≈ 3.8 µM) in the data set on Staphylococcus aureus [11]; 1.2 µg/mL (≈ 3.8 µM) in the data set on Staphylococcus aureus [12]. Moreover, the MIC in the data set on Staphylococcus aureus [13] was 1.9 µg/mL (≈ 6.02 µM); with Staphylococcus aureus [14], 1.9 µg/mL (≈ 6.02 µM); with Staphylococcus aureus [15], 1.2 µg/mL (≈ 3.8 µM); in the data set with Staphylococcus aureus [16] it was 1.6 µg/mL (≈ 5.07 µM); in the data set on Staphylococcus aureus [17], 1.6 µg/mL (≈ 5.07 µM); in the data set with Staphylococcus aureus [18], 1.9 µg/mL (≈ 6.02 µM). The Activity result in the data set on HeLa is “Non-toxic”.
For the compound `CCCCCc1ccc(-c2nc(C)c(/C(C)=N/NC(=N)N)s2)cc1`, the MIC in the data set on Staphylococcus aureus [2] came out at 1.1 µg/mL (≈ 3.2 µM); in the data set on Staphylococcus aureus [3], 0.5 µg/mL (≈ 1.46 µM); in the data set on Staphylococcus aureus [4], 0.9 µg/mL (≈ 2.62 µM); in the data set on Staphylococcus aureus [7], 0.9 µg/mL (≈ 2.62 µM); with Staphylococcus aureus [8], 0.7 µg/mL (≈ 2.04 µM); in the data set with Staphylococcus aureus [11], 0.8 µg/mL (≈ 2.33 µM). Besides, the results for the MIC in the data set on Staphylococcus aureus [13], with Staphylococcus aureus [14] and in the data set on Staphylococcus aureus [15] were 0.7 µg/mL (≈ 2.04 µM), 0.9 µg/mL (≈ 2.62 µM) and 0.9 µg/mL (≈ 2.62 µM), respectively. Further, the Time with Staphylococcus aureus [19] stood at 2 h. For the same compound, the Activity entry in the data set with HeLa is “Non-toxic”.
`CCCCCCCc1ccc(-c2nc(C)c(/C(C)=N/NC(=N)N)s2)cc1`: the minimal inhibitory concentration (MIC) with Staphylococcus aureus [1] stood at 3 µg/mL (≈ 8.07 µM); in the data set with Staphylococcus aureus [2], 3 µg/mL (≈ 8.07 µM); in the data set on Staphylococcus aureus [3], 1 µg/mL (≈ 2.69 µM); in the data set on Staphylococcus aureus [4], 3 µg/mL (≈ 8.07 µM); with Staphylococcus aureus [5], 2.5 µg/mL (≈ 6.73 µM); with Staphylococcus aureus [6] it was 1.2 µg/mL (≈ 3.23 µM). Also, the MIC with Staphylococcus aureus [7] is 4 µg/mL (≈ 10.8 µM); with Staphylococcus aureus [8], 1.5 µg/mL (≈ 4.04 µM); in the data set with Staphylococcus aureus [9], 3 µg/mL (≈ 8.07 µM); in the data set with Staphylococcus aureus [10] it was 1.5 µg/mL (≈ 4.04 µM); with Staphylococcus aureus [11], 3 µg/mL (≈ 8.07 µM); in the data set with Staphylococcus aureus [12] it was 1.5 µg/mL (≈ 4.04 µM). The MIC was 1.5 µg/mL (≈ 4.04 µM) with Staphylococcus aureus [13]; 1.5 µg/mL (≈ 4.04 µM) in the data set on Staphylococcus aureus [14]; 1.5 µg/mL (≈ 4.04 µM) in the data set on Staphylococcus aureus [15]; 0.7 µg/mL (≈ 1.88 µM) with Staphylococcus aureus [16]; 2.5 µg/mL (≈ 6.73 µM) with Staphylococcus aureus [17]; 0.7 µg/mL (≈ 1.88 µM) in the data set with Staphylococcus aureus [18]. Also, the Activity entry in the data set on HeLa was “Non-toxic”.
As for `CCCCCCCCCc1ccc(-c2nc(C)c(/C(C)=N/NC(=N)N)s2)cc1`, the minimal inhibitory concentration (MIC) with Staphylococcus aureus [1] came out at 3.7 µg/mL (≈ 9.26 µM); with Staphylococcus aureus [2], 4.4 µg/mL (≈ 11 µM); in the data set with Staphylococcus aureus [3], 1.1 µg/mL (≈ 2.75 µM); in the data set with Staphylococcus aureus [4] it was 4.4 µg/mL (≈ 11 µM); in the data set with Staphylococcus aureus [7] it was 1.8 µg/mL (≈ 4.5 µM); in the data set on Staphylococcus aureus [8] it was 2.9 µg/mL (≈ 7.26 µM). The minimum inhibitory concentration (MIC) in the data set with Staphylococcus aureus [13] was found to be 1.8 µg/mL (≈ 4.5 µM); in the data set with Staphylococcus aureus [14], 2.2 µg/mL (≈ 5.51 µM); in the data set with Staphylococcus aureus [15] it was 4.4 µg/mL (≈ 11 µM); in the data set with Staphylococcus aureus [16], 1.1 µg/mL (≈ 2.75 µM); with Staphylococcus aureus [18] it was 1.1 µg/mL (≈ 2.75 µM). Besides, the Activity entry with HeLa was “Non-toxic”.

The term MIC denotes the lowest concentration that inhibits growth of the organism.
